Measured values as given in ChEMBL document CHEMBL5137109, “Tunable Cysteine-Targeting Electrophilic Heteroaromatic Warheads Induce Ferroptosis” (J Med Chem, 2022).
Values belong to the molecule of their own block, whether it stands above or below them. Active and inactive are the calls of the source. The calls are words filed in the database; no cut-off is given here.

How the values were obtained:
[1] = tested on: HCT-116; test: Cytotoxicity against human HCT-116 cells assessed as reduction in cell viability incubated for 3 days by methylene blue staining based analysis; type: functional; conditions: HCT-116, 72 h
[2] = tested on: NCI-H522; test: Cytotoxicity against human NCI-H522 cells assessed as time required to cause 50% irreversible cell death treated with compound followed by washing for every 30 mins for 6 hrs by methylene blue staining based analysis; type: functional
How it was run: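 NCI-H522 cells, 5*10³/well (n=3), plated overnight, then treated with compound or DMSO. Wells washed immediately after treatment and then at 30-min intervals up to 6 h; last wells not washed. Methylene blue in 50% ethanol fix/stain 30 min RT, dye dissolved in 0.1N HCl, A668. Each point taken as % survival of matching DMSO-treated cells.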

[3] = Selectivity ratio of IC50 for human HCT-116 cells to IC50 for human NCI-H522 cells by methylene blue staining based analysis; type: functional
[4] = tested on: NCI-H522; test: Cytotoxicity against human NCI-H522 cells assessed as reduction in cell viability incubated for 3 days by methylene blue staining based analysis; type: functional; conditions: NCI-H522, 72 h
[5] = tested on: NCI-H522; test: Induction of lipid peroxidation in human NCI-H522 cells assessed as increase in C11-BODIPY oxidation at 5 uM incubated for 6 hrs by flow cytometry relative to control; type: functional
How it was run: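 NCI-H522 cells at ~70% density, plated overnight, treated with compound or DMSO together with C11-BODIPY 581/591 (1 μM) for 3 h or 6 h. Cells then PBS-washed, trypsinised, resuspended in PBS with 2% FBS and read by flow cytometry, preferably 20*10³ cells. Oxidation compared with DMSO treatment.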

[6] = target: T1, Thioredoxin reductase 1, cytoplasmic (Homo sapiens) (UniProt Q16881); test: Binding affinity to TXRD1 in human NCI-H522 cells at 10 uM incubated for 1 hr by Biotin-TAMRA pull down based western blot analysis; type: cell-based
T1 sequence (whole entry): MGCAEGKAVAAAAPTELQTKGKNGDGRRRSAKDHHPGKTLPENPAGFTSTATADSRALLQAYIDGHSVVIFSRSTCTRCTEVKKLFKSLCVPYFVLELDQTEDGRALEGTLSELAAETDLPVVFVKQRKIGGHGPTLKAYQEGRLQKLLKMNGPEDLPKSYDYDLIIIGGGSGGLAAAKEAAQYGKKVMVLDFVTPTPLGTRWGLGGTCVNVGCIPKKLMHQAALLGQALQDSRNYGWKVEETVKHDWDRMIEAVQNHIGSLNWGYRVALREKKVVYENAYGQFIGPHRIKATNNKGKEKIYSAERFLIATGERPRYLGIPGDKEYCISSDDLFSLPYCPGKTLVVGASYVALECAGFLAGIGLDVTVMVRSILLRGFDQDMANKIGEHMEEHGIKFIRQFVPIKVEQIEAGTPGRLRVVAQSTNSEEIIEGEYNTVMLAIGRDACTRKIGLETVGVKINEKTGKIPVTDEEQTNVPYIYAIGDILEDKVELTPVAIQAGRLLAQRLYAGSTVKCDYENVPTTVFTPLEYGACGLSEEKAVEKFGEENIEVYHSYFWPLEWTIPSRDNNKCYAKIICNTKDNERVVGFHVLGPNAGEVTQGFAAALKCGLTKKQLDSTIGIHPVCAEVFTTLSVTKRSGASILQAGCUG
How it was run: (§1)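 Probe or control given to cells for 1 h at 37 °C, two 10 cm dishes per treatment. Lysates precleared with streptavidin, then clicked to biotin-TAMRA azide (20 min RT plus 10 min 37 °C). Proteins precipitated, captured overnight on streptavidin beads and washed with RIPA/PBS. Bead eluates separated on 12.5% SDS-PAGE and immunoblotted, with milk blocking, primary antibody overnight at 4 °C, HRP secondary and ECL.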

[7] = Cytotoxicity against human WI-38 cells assessed as reduction in cell viability incubated for 3 days by methylene blue staining based analysis; type: toxicity
[8] = Ratio of IC50 for cytotoxicity against human NCI-H522 cells in presence of ferroptosis inhibitor, liproxstatin-1 to IC50 for cytotoxicity against human NCI-H522 cells; type: functional
How it was run: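 NCI-H522 cells, 25*10³/well (n=3), plated overnight, treated with compound with or without Liproxstatin-1 (0.25 μM). After 3 days, methylene blue in 50% ethanol fix/stain 30 min RT, dye dissolved in 0.1N HCl, A668. Fold change = IC₅₀ with Liproxstatin-1 / IC₅₀ without.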

[9] = tested on: MDA-MB-231; test: Cytotoxicity against human MDA-MB-231 cells assessed as reduction in cell viability incubated for 3 days by methylene blue staining based analysis; type: functional; conditions: MDA-MB-231, 72 h
[10] = tested on: NCI-H522; test: Induction of lipid peroxidation in human NCI-H522 cells assessed as increase in C11-BODIPY oxidation at 0.5 uM incubated for 3 hrs by flow cytometry; type: functional, cell-based
How it was run: (§2)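 NCI-H522 cells (~70% density) plated in dishes overnight, then treated with compound or DMSO plus C11-BODIPY 581/591 (1 μM) added at treatment. After 3 h or 6 h, cells washed, trypsinized, resuspended in PBS with 2% FBS and analysed by flow cytometry (preferably 20×10³ cells). Oxidation compared with DMSO treatment.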

[11] = tested on: MDA-MB-468; test: Cytotoxicity against human MDA-MB-468 cells assessed as reduction in cell viability incubated for 3 days by methylene blue staining based analysis; type: functional; conditions: MDA-MB-468, 72 h
[12] = tested on: NCI-H522; test: Cytotoxicity against human NCI-H522 cells assessed as reduction in cell viability incubated for 3 days in presence of ferroptosis inhibitor, liproxstatin-1 by methylene blue staining based analysis; type: functional; conditions: NCI-H522, 72 h
How it was run: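 NCI-H522 cells seeded at 25×10³/well (n=3), adhered overnight, then exposed to compound with or without liproxstatin-1 (0.25 μM). After 3 days, methylene blue staining with HCl elution and A668. Results given as % relative to DMSO control, mean ± SD, n=3, one-way ANOVA. Fold change is IC50 (with liproxstatin-1)/IC50 (alone).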

[13] = tested on: HT-1080; test: Cytotoxicity against human HT-1080 cells assessed as reduction in cell viability incubated for 3 days by methylene blue staining based analysis; type: functional; conditions: HT-1080, 72 h
[14] = tested on: U2OS; test: Cytotoxicity against human U2OS cells assessed as reduction in cell viability incubated for 3 days by methylene blue staining based analysis; type: functional; conditions: 72 h
[15] = tested on: HeLa; test: Cytotoxicity against human HeLa cells assessed as reduction in cell viability incubated for 3 days by methylene blue staining based analysis; type: functional; conditions: 72 h
[16] = Cytotoxicity against mouse MEF cells assessed as reduction in cell viability incubated for 3 days by methylene blue staining based analysis; type: toxicity
[17] = target: T2, Phospholipid hydroperoxide glutathione peroxidase GPX4 (Homo sapiens) (UniProt P36969); test: Binding affinity to GPX4 in human NCI-H522 cells assessed as increase in aggregation temperature at 0.5 uM incubated for 1 hr by CETSA analysis; type: cell-based
T2 sequence (whole entry): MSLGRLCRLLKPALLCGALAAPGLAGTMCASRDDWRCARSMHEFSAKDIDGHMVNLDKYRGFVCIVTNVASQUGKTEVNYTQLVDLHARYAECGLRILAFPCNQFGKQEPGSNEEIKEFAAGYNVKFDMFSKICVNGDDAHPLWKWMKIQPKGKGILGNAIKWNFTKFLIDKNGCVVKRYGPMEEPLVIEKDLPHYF
How it was run: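 Cells ~80% confluent treated 1 h (vehicle DMSO 0.1% v/v), trypsinized, washed, resuspended in PBS and aliquots heated at temperatures between 43–67 °C for 3 min. Cells then pelleted and lysed in NP-40/Tris buffer. Soluble fraction analysed by SDS-PAGE and western blot, and aggregation temperature compared with DMSO. Mean ± SD, n = 3, t-test.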

[18] = target: T2, Phospholipid hydroperoxide glutathione peroxidase GPX4 (Homo sapiens); test: Binding affinity to GPX4 in human NCI-H522 cells at 10 uM incubated for 1 hr by Biotin-TAMRA pull down based western blot analysis; type: cell-based; how it was run: as §1
[19] = tested on: NCI-H522; test: Induction of lipid peroxidation in human NCI-H522 cells assessed as increase in C11-BODIPY oxidation at 10 uM incubated for 6 hrs by flow cytometry; type: functional, cell-based; how it was run: as §2
[20] = target: T1, Thioredoxin reductase 1, cytoplasmic (Homo sapiens); test: Binding affinity to TXRD1 in human NCI-H522 cells at 10 uM incubated for 1 hr by Biotin-TAMRA pull down based mass spectrometry; type: cell-based
How it was run: (§3)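 Cells ~70% density, five 10 cm dishes per treatment, exposed to alkyne probe or control for 1 h at 37 °C, then lysed (NP-40/Tris). Lysate precleared on streptavidin beads 2 h at 4 °C, then CuAAC with biotin-TAMRA azide, THPTA, CuSO4 and ascorbate for 30 min at RT. Proteins MeOH/CHCl3 precipitated, enriched overnight on streptavidin, checked by in-gel fluorescence. Reduced/alkylated, trypsin-digested, nano LC-MS/MS. Filtered at 1% FDR, ≥2 unique peptides.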

[21] = target: T3, Glutathione S-transferase omega-1 (Homo sapiens) (UniProt P78417); test: Binding affinity to GSTO1 in human NCI-H522 cells at 10 uM incubated for 1 hr by Biotin-TAMRA pull down based western blot analysis; type: cell-based; how it was run: as §1
T3 sequence (whole entry): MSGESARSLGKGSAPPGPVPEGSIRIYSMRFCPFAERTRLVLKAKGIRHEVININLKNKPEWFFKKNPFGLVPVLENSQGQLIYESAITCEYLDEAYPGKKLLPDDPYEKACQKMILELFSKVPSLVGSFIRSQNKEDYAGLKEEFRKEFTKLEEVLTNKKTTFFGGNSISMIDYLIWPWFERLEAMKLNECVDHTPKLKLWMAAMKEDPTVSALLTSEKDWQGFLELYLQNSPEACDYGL

[22] = target: T3, Glutathione S-transferase omega-1 (Homo sapiens); test: Binding affinity to GSTO1 in human NCI-H522 cells at 10 uM incubated for 1 hr by Biotin-TAMRA pull down based mass spectrometry; type: cell-based; how it was run: as §3
[23] = target: T2, Phospholipid hydroperoxide glutathione peroxidase GPX4 (Homo sapiens); test: Binding affinity to GPX4 in human NCI-H522 cells at 10 uM incubated for 1 hr by Biotin-TAMRA pull down based mass spectrometry; type: cell-based; how it was run: as §3

SMILES: C#Cc1nc2ccccc2s1
IC50 [1]: 19600 nM
IT50 [2]: 1.7 h
Ratio IC50 [3]: 22.8
IC50 [4]: 860 nM
fold change (FC) [5]: >5

Activity [6]: Active
SMILES: C#CCNC(=O)c1csc(C#Cc2ccccc2)n1
IC50 [1]: > 40000 nM
IC50 [4]: > 40000 nM

SMILES: C#Cc1nc(C(=O)N2CCN(C(c3ccc(Cl)cc3)c3ccc(Cl)cc3)CC2)cs1
IC50 [1]: > 1000 nM
IC50 at 3 days [7]: 22 nM
Ratio IC50 [8]: 464.353
IC50 [9]: 21 nM
Activity [10]: Active
IC50 [11]: 84 nM
IC50 [12]: 7890 nM
IC50 [13]: 19 nM
IC50 [14]: 367 nM
IC50 [4]: 17 nM
IC50 [15]: 242 nM
IC50 at 3 days [16]: 10 nM
deltaT [17]: 7 °C

Activity [18]: Active
Activity [20]: Active
Activity [21]: Active
Activity [22]: Active
Activity [23]: Active
SMILES: C#CCNC(=O)c1csc(C#C)n1
IC50 [1]: 19200 nM
Activity [19]: Active
IC50 [4]: 2100 nM
